Measurements from ChEMBL document CHEMBL3734648, “The synthesis of indolo[2,3-b]quinoline derivatives with a guanidine group: highly selective cytotoxic agents” (Eur J Med Chem, 2015).
Active and inactive are the calls of the source. No cut-off for these calls is given here.

Tests used:
[1] = Induction of DNA intercalation (unknown origin) after 24 hrs by methyl green dye displacement assay
In short: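 Compound displaces methyl green from a DNA/methyl green complex. IC50 is the concentration giving a 50% decrease in the initial absorbance of the DNA/methyl green solution. Mean ± SD, n = 3–5.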

A549 [2] = test: Antiproliferative activity against human A549 cells after 72 hrs by sulforhodamine B assay; assay type: functional, cell-based; details: A549, 72 h
MCF7 [3] = test: Antiproliferative activity against human MCF7 cells after 72 hrs by sulforhodamine B assay; assay type: functional, cell-based; details: MCF7, 72 h
LoVo = test: Antiproliferative activity against human LoVo cells after 72 hrs by sulforhodamine B assay; assay type: functional, cell-based
KB [4] = test: Antiproliferative activity against human KB cells after 72 hrs by sulforhodamine B assay; assay type: functional, cell-based
BALB/3T3 = test: Cytotoxicity against mouse BALB/3T3 cells assessed as cell viability after 1 hr by sulforhodamine B assay; assay type: cell-based; details: BALB/3T3, 1 h
Candida albicans = test: Inhibition of biofilm formation of Candida albicans assessed as reduction in cell viability of biofilm after 24 hrs by XTT staining based spectrophotometry; assay type: functional; details: read-out: ED50 (the source's name)
In short: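 Candida albicans biofilms grown in vitro in 96-well plates, then exposed to compounds, and biofilm cell viability determined. ED50 reported as mean ± SD, n = 3.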

A549 [5] = test: Selectivity index, ratio of IC50 for mouse BALB/3T3 cells to IC50 for human A549 cells; assay type: functional
MCF7 [6] = test: Selectivity index, ratio of IC50 for mouse BALB/3T3 cells to IC50 for human MCF7 cells; assay type: functional
KB [7] = test: Induction of cell cycle arrest in human KB cells assessed as accumulation at G0/G1 phase at 1 uM after 72 hrs by propidium iodide staining based flow cytometry (reference value: 53.2 +/- 5.8%); assay type: functional
In short: (§1)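 KB cells exposed for 72 h at […]. Cell-cycle phase distribution (G0/G1, S, G2/M) given as mean ± SD from independent experiments. Treated cells compared with control cells by Mann–Whitney U test, significance at p ≤ 0.05.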

KB [8] = test: Induction of cell cycle arrest in human KB cells assessed as accumulation at G0/G1 phase at 0.5 uM after 72 hrs by propidium iodide staining based flow cytometry (reference value: 53.2 +/- 5.8%); assay type: functional; in short: as §1
KB [9] = test: Induction of cell cycle arrest in human KB cells assessed as accumulation at G0/G1 phase at 0.25 uM after 72 hrs by propidium iodide staining based flow cytometry (reference value: 53.2 +/- 5.8%); assay type: functional; in short: as §1
KB [10] = test: Induction of cell cycle arrest in human KB cells assessed as accumulation at S phase at 1 uM after 72 hrs by propidium iodide staining based flow cytometry (reference value: 32.1 +/- 5.4%); assay type: functional; in short: as §1
KB [11] = test: Induction of cell cycle arrest in human KB cells assessed as accumulation at S phase at 0.5 uM after 72 hrs by propidium iodide staining based flow cytometry (reference value: 32.1 +/- 5.4%); assay type: functional; in short: as §1
KB [12] = test: Induction of cell cycle arrest in human KB cells assessed as accumulation at S phase at 0.25 uM after 72 hrs by propidium iodide staining based flow cytometry (reference value: 32.1 +/- 5.4%); assay type: functional; in short: as §1
KB [13] = test: Induction of cell cycle arrest in human KB cells assessed as accumulation at G2/M phase at 1 uM after 72 hrs by propidium iodide staining based flow cytometry (reference value: 14.7 +/- 1.1 %); assay type: functional; in short: as §1
KB [14] = test: Induction of cell cycle arrest in human KB cells assessed as accumulation at G2/M phase at 0.5 uM after 72 hrs by propidium iodide staining based flow cytometry (reference value: 14.7 +/- 1.1 %); assay type: functional; in short: as §1
KB [15] = test: Induction of cell cycle arrest in human KB cells assessed as accumulation at G2/M phase at 0.25 uM after 72 hrs by propidium iodide staining based flow cytometry (reference value: 14.7 +/- 1.1 %); assay type: functional; in short: as §1
KB [16] = test: Induction of mitochondrial membrane potential loss in human KB cells at 0.5 to 1 uM after 72 hrs by JC-1 staining based flow cytometric analysis; assay type: functional
In short: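 Mitochondrial membrane potential of KB cells read after 72 h exposure at 1.0 and 0.5. Fraction of cells with reduced potential compared with control cells, significance at p ≤ 0.05.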

KB [17] = test: Induction of apoptosis in human KB cells assessed as apoptotic cells at 1 uM after 72 hrs by Annexin V/propidium iodide staining-based flow cytometry (reference value: 4.8 +/- 2.4 %); assay type: functional
In short: (§2)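 Apoptosis and necrosis in KB cells after 72 h exposure at 1.0 or 0.5. Staining with annexin V (AV) and propidium iodide (PI). Cells scored as live (AV−/PI−), apoptotic (AV+/PI−) or necrotic (AV+/PI+). Values as mean ± SD, compared with control cells at p ≤ 0.05.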

KB [18] = test: Induction of apoptosis in human KB cells assessed as apoptotic cells at 0.5 uM after 72 hrs by Annexin V/propidium iodide staining-based flow cytometry (reference value: 4.8 +/- 2.4 %); assay type: functional; in short: as §2
KB [19] = test: Induction of apoptosis in human KB cells assessed as necrotic cells at 1 uM after 72 hrs by Annexin V/propidium iodide staining-based flow cytometry (reference value: 3.9 +/- 0.8 %); assay type: functional; in short: as §2
KB [20] = test: Induction of apoptosis in human KB cells assessed as necrotic cells at 0.5 uM after 72 hrs by Annexin V/propidium iodide staining-based flow cytometry (reference value: 3.9 +/- 0.8 %); assay type: functional; in short: as §2
KB [21] = test: Induction of apoptosis in human KB cells assessed as live cells at 1 uM after 72 hrs by Annexin V/propidium iodide staining-based flow cytometry (reference value: 91.3 +/- 3.1 %); assay type: functional; in short: as §2
KB [22] = test: Induction of apoptosis in human KB cells assessed as live cells at 0.5 uM after 72 hrs by Annexin V/propidium iodide staining-based flow cytometry (reference value: 91.3 +/- 3.1 %); assay type: functional; in short: as §2
KB [23] = test: Induction of apoptosis in human KB cells assessed as induction of caspase-3/7 activity at 1 uM after 72 hrs by Ac-DEVD-ACC-based fluorescence assay relative to control; assay type: functional
In short: (§3)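 KB cells treated for 72 h at 1.0 or 0.5. Caspase-3/7 activity measured by an enzymatic assay, normalized to protein content and expressed relative to untreated control. Significance versus control at p ≤ 0.05.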

KB [24] = test: Induction of apoptosis in human KB cells assessed as induction of caspase-3/7 activity at 0.5 uM after 72 hrs by Ac-DEVD-ACC-based fluorescence assay; assay type: functional, cell-based; in short: as §3
[25] = test system: erythrocytes (Homo sapiens); test: Hemolytic activity in human erythrocytes after 30 mins by spectrophotometry
[26] = Hemolytic activity in human RBC after 30 mins by spectrophotometry; assay type: ADME, cell-based, Erythrocyte; details: for Activity: erythrocyte, 0.5 h; for HC50 at 0.5 h: human red blood cells
In short: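 Human red blood cells incubated with compound over 10^-6 to 5×10^-4 M for 30 min at 37 °C. HC50 taken as the concentration lysing 50% of cells. Mean ± SD of three individual determinations.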

Row | Compound | IC50 [1] [µM] | IC50 (A549 [2]) [µM] | IC50 (MCF7 [3]) [µM] | IC50 (LoVo) [µM] | IC50 (KB [4]) [µM] | IC50 (BALB/3T3) [µM] | EC50 (Candida albicans) [µM] | other results
1 | CCOc1ccc(-c2nc3ccc(-c4nc5ccc(N6CCN(C)CC6)cc5[nH]4)cc3[nH]2)cc1 | 12.1 | – | – | – | – | – | – | –
2 | Cc1c2ccccc2nc2c1c1cc(NC(=O)[C@@H]3CCCN3)ccc1n2CCN(C)C | 42.2 | 0.27 | 0.32 | 0.06 | 0.38 | 0.36 | 25.5 | –
3 | Cc1c2c3cc(NC(=N)N)ccc3nc-2n(C)c2ccccc12.Cl.Cl | 71.5 | 0.14 | 0.06 | 76.9 | 0.88 | 66.4 | 197 | Ratio IC50 (A549 [5]): 600; Ratio IC50 (MCF7 [6]): 600; Activity (KB [7]): 32.8%; Activity (KB [8]): 29.2%; Activity (KB [9]): 39.5%; Activity (KB [10]): 48.6%; Activity (KB [11]): 39.8%; Activity (KB [12]): 35.3%; Activity (KB [13]): 18.6%; Activity (KB [14]): 31%; Activity (KB [15]): 25.3%; Activity (KB [16]): 11%; Activity (KB [17]): 25.7%; Activity (KB [18]): 43.7%; Activity (KB [19]): 12.2%; Activity (KB [20]): 8.2%; Activity (KB [21]): 62.1%; Activity (KB [22]): 41.1%; fold change (FC) (KB [23]): 5; Activity (KB [24]): Active
4 | Cc1c2c3ccccc3nc-2n(C)c2ccccc12 | 367 | – | – | – | – | – | – | HC50 at 0.5 h [25]: 120 µM
5 | Cc1c2ccccc2nc2c1c1cc(NC(=O)CNC(=N)N)ccc1n2CCN(C)C | – | 1.96 | 2.31 | 0.82 | 1.23 | 3.55 | – | –
6 | Cc1c2c3cc(NC(=O)CNC(=N)N)ccc3nc-2n(C)c2ccccc12.Cl.Cl.Cl | 40.5 | 1.82 | 4.75 | 0.83 | 3.88 | 4.47 | 4.2 | Activity [26]: Dose-dependent effect; HC50 at 0.5 h [26]: 192 µM
7 | Cc1c2ccccc2nc2c1c1cc(NC(=O)[C@@H]3CCCN3C(=N)N)ccc1n2CCN(C)C | – | 6.22 | 2.06 | 8.31 | 7.37 | 13.4 | – | –
8 | Cc1c2c3cc(NC(=O)[C@@H]4CCCN4C(=N)N)ccc3nc-2n(C)c2ccccc12 | – | 11 | 7.85 | 7.76 | 15.6 | 31.9 | – | –
9 | Cc1c2c3cc(N)ccc3nc-2n(C)c2ccccc12 | 150 | 0.16 | 0.52 | 0.07 | 0.72 | 0.54 | 41 | –
10 | Cc1c2ccccc2nc2c1c1cc(N)ccc1n2CCN(C)C | 125 | 0.88 | 0.33 | 0.077 | 0.86 | 0.56 | 34.2 | –
11 | Cc1c2ccccc2nc2c1c1cc(NC(=O)CN)ccc1n2CCN(C)C.Cl.Cl.Cl | 80.3 | 0.74 | 0.75 | 0.09 | 1.13 | 0.61 | 74.3 | Activity [26]: Dose-dependent effect; HC50 at 0.5 h [26]: 80.3 µM
12 | Cc1c2ccccc2nc2c1c1cc(NC(=N)N)ccc1n2CCN(C)C.Cl.Cl.Cl.Cl | 101 | 3.24 | 0.81 | 9.38 | 0.87 | 30 | 287 | Activity (KB [7]): 33.4%; Activity (KB [8]): 43.8%; Activity (KB [9]): 51.6%; Activity (KB [10]): 46.9%; Activity (KB [11]): 31.6%; Activity (KB [12]): 31.1%; Activity (KB [13]): 19.6%; Activity (KB [14]): 24.6%; Activity (KB [15]): 17.3%; Activity (KB [16]): 11%; Activity (KB [17]): 24.4%; Activity (KB [18]): 32.5%; Activity (KB [19]): 7.5%; Activity (KB [20]): 5.9%; Activity (KB [21]): 68.1%; Activity (KB [22]): 61.5%; fold change (FC) (KB [23]): 2
